Source: PMC4656071 (Biochemical pharmacology, 2015)

How the values were obtained:
sEH = conditions: cited from earlier work
CYP2D6 = assay: Recombinant human CYPs incubation, CYP2D6; assay type: in vitro ADME; conditions: 1 μM AEPU, 20 pmol/ml CYP, 30 min
Outline: (§1)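 Recombinant human CYPs (20 pmol/ml) with 1 μM test compound in 100 mM sodium phosphate pH 7.4, preincubated 5 min at 37 °C. NADPH-generating system added; incubated 0 and 30 min. Stopped with 200 nM internal standard in methanol; LC-MS/MS. Metabolites compared as response-area ratio to internal standard.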

CYP 3A4 = assay type: in vitro ADME, human; conditions: 10 uM ketoconazole, 30 min, 37°C
[1] = assay type: in vitro ADME, rat, human; conditions: incubated in vitro without NADPH
[2] = animal models; cited from earlier work
CYP3A4 = assay: Recombinant human CYPs incubation, CYP3A4; assay type: in vitro ADME; conditions: 1 μM AEPU, 20 pmol/ml CYP, 30 min
Outline: as §1

[3] = 5 mg/kg for mouse and rat, 0.3 mg/kg for dog; cited from earlier work
[4] = Blood level-time course of AEPU and its metabolites after oral dosing in mice; assay type: in vivo, male swiss webster mice
Human sEH = target: T1, Human sEH (Homo sapiens, UniProt P34913); assay: sEH activity assay; assay type: biochemical; conditions: fluorescent assay for sEH inhibition, from Table 3 (human and mouse sEH)
T1 sequence (P34913 1-555): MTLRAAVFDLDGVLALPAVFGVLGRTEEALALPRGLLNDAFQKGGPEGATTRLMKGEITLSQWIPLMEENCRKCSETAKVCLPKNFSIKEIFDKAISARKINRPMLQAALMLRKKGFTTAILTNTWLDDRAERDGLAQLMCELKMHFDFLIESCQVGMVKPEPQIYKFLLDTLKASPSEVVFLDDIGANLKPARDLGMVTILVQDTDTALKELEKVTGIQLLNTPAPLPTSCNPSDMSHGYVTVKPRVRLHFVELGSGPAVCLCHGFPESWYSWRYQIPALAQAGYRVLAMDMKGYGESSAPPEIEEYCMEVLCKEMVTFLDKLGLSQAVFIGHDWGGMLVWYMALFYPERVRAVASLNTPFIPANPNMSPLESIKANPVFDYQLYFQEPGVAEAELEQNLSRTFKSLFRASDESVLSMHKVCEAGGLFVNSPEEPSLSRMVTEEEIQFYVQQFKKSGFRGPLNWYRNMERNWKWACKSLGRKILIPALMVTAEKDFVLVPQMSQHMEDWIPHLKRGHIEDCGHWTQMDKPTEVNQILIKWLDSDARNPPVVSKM

[5] = In vivo metabolism study of AEPU, rat urine by LC-MS; parameters: species or system rat (Sprague Dawley); conditions: rats, oral 10 mg/kg AEPU, urine 24 h after treatment

Compound: O=C(O)CCCNC(=O)NC12CC3CC(CC(C3)C1)C2 [4-(3-adamantan-1-yl-ureido)butanoic acid]
- inhibitory potency on sEH (in words) (sEH): very weak

Compound: CCOCCOCCOCCCCCNC(=O)NC12CC3CC(CC(C3)C1)C2 [AEPU, 1-adamantan-1-yl-3-(5-(2-(2-ethoxyethoxy)ethoxy)pentyl)urea]
- role of CYP2D6 in the in vitro metabolism of AEPU (CYP2D6): minor enzyme
- metabolism of AEPU in human liver S9 fraction with ketoconazole (CYP 3A4): ceased
- metabolite formation in vitro without NADPH [1]: failed to generate metabolites
- blood level of AEPU through the whole time course [2]: undetectable
- role of CYP3A4 in the in vitro metabolism of AEPU (CYP3A4): major enzyme
- area under curve after oral administration, comparison of species [3]: largest area under curve for dog, and then rat, while under detection limitation for mouse
- metabolism in vivo (in words) ([4]; oral 10 mg/kg, multiple metabolites observed after 30 minutes): metabolized rapidly

Compound: CCOCCOCCOCCCCCNC(=O)NC12CC3CC(CC(O)(C3)C1)C2 [M2]
- potency lower compared to AEPU (Human sEH): 30–100 fold

Compound: O=C(O)CCNC(=O)NC12CC3CC(CC(C3)C1)C2 [M15, 3-(3-adamantyl-ureido)-propanoic acid]
- occurrence in rat urine [5]: major metabolite
- blood level 6 hours post administration ([4]; oral 10 mg/kg AEPU, mouse whole blood, 6 hours): under the detection limitation
